Test results published in ChEMBL document CHEMBL1126281, “Synthesis and dopaminergic activity of some 3-(1,2,3,6-tetrahydro-1-pyridylalkyl)indoles. A novel conformational model to explain structure-activity relationships” (J Med Chem, 1992).

What was measured:
D(2) dopamine receptor [1] = biological target: T1, D(2) dopamine receptor (Rattus norvegicus, UniProt P61169); experiment: Evaluated for its ability to displace tritiated receptor ligand in rat striatal membranes [3H]ADTN, a dopamine agonist; type: functional, cell membranes, Striatum, Membrane
T1 sequence (P61169 whole entry): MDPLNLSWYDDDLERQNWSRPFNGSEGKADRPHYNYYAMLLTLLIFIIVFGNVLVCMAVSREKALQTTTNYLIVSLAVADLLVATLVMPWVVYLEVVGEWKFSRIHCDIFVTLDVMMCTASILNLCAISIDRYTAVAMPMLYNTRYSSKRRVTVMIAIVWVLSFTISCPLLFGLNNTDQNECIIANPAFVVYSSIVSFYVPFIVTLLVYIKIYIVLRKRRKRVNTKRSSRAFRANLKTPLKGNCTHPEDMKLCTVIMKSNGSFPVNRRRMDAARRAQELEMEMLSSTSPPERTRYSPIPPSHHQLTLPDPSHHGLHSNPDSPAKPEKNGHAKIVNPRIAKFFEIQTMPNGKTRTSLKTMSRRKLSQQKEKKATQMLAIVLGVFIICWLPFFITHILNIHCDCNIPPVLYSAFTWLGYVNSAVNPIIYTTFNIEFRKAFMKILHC

Rattus norvegicus [2] = experiment: Evaluated in vivo for its ability to induce contralateral rotational behavior in rats with unilateral, 6-hydroxy DA induced lesions of the substantia nigra at 3 mg/kg dosage orally; type: functional; details: route oral
In short: (§1)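 Rats given a unilateral 6-hydroxydopamine injection into the substantia nigra (8 μg per rat) at least 1 month earlier. Drug was given orally or subcutaneously and contralateral turns were recorded. Totals are cumulative at 1 h or 2 h after dosing, reported as means ± SEM with n = 3-6 rats.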

D(2) dopamine receptor [3] = biological target: T1, D(2) dopamine receptor; experiment: Evaluated for its ability to displace tritiated receptor ligand in rat striatal membranes 3[H]spiperone, a dopamine antagonist; type: functional, cell membranes, Striatum, Membrane
Rattus norvegicus [4] = experiment: Compound was evaluated for D2 dopaminergic activity measured as total contralateral turns expressed as mean after 2 hr at a dose of 0.3 mg/kg administered subcutaneously; type: functional; details: route subcutaneous; in short: as §1
Rattus norvegicus [5] = experiment: Compound was evaluated for D2 dopaminergic activity measured as total contralateral turns expressed as mean after 2 hr at a dose of 0.1 mg/kg administered subcutaneously; type: functional; details: route subcutaneous; in short: as §1
Rattus norvegicus [6] = experiment: Compound was evaluated for D2 dopaminergic activity measured as total contralateral turns expressed as mean after 2 hr at a dose of 1 mg/kg peroral administration; type: functional; details: route oral; in short: as §1
Rattus norvegicus [7] = experiment: Compound was evaluated for D2 dopaminergic activity measured as total contralateral turns expressed as mean after 1 hr at a dose of 0.3 mg/kg peroral administration.; type: functional; details: route oral; in short: as §1
Rattus norvegicus [8] = experiment: Compound was evaluated for increase striatal acetyl choline (AcCh) concentration in intact rat administered subcutaneously.; type: functional; details: sc
Rattus norvegicus [9] = experiment: Compound was evaluated for D2 dopaminergic activity measured as total contralateral turns expressed as mean after 2 hr at a dose of 0.3 mg/kg peroral administration.; type: functional; details: route oral; in short: as §1
Rattus norvegicus [10] = experiment: Compound was evaluated for D2 dopaminergic activity measured as total contralateral turns expressed as mean after 1 hr at a dose of 0.3 mg/kg administered subcutaneously; type: functional; details: route subcutaneous; in short: as §1
Rattus norvegicus [11] = experiment: Compound was evaluated for D2 dopaminergic activity measured as total contralateral turns expressed as mean after 1 hr at a dose of 0.1 mg/kg administered subcutaneously; type: functional; details: route subcutaneous; in short: as §1
D(2) dopamine receptor [12] = biological target: T1, D(2) dopamine receptor; experiment: Compound was evaluated for its ability to displace tritiated receptor ligand in rat striatal membranes [3H]ADTN, a dopamine agonist; type: functional, cell membranes, Striatum, Membrane
Rattus norvegicus [13] = experiment: Compound was evaluated for D2 dopaminergic activity measured as total contralateral turns expressed as mean after 1 hr at a dose of 3 mg/kg peroral administration.; type: functional; details: route oral; in short: as §1
Rattus norvegicus [14] = experiment: Compound was evaluated for D2 dopaminergic activity measured as total contralateral turns expressed as mean after 2 hr at a dose of 3 mg/kg peroral administration.; type: functional; details: route oral; in short: as §1
Rattus norvegicus [15] = experiment: Compound was evaluated for D2 dopaminergic activity measured as total contralateral turns expressed as mean after 1 hr at a dose of 1 mg/kg peroral administration; type: functional; details: route oral; in short: as §1
Rattus norvegicus [16] = experiment: Compound was evaluated for D2 dopaminergic activity measured as total contralateral turns after 1 hr at a dose of 0.03 mg/kg administered subcutaneously.; type: functional; details: route subcutaneous; in short: as §1
Rattus norvegicus [17] = experiment: Compound was evaluated for D2 dopaminergic activity measured as total contralateral turns after 2 hr at a dose of 0.3 mg/kg peroral administration.; type: functional; details: route oral; in short: as §1
Rattus norvegicus [18] = experiment: Compound was evaluated for D2 dopaminergic activity measured as total contralateral turns after 2 hr at a dose of 0.1 mg/kg administered subcutaneously.; type: functional; details: route subcutaneous; in short: as §1
Rattus norvegicus [19] = experiment: Compound was evaluated for D2 dopaminergic activity measured as total contralateral turns after 1 hr at a dose of 3 mg/kg peroral administration.; type: functional; details: route oral; in short: as §1
D(2) dopamine receptor [20] = biological target: T1, D(2) dopamine receptor; experiment: Compound was evaluated for its ability to displace tritiated receptor ligand in rat striatal membranes 3[H]spiperone, a dopamine antagonist; type: functional, cell membranes, Striatum, Membrane
In short: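 Rat striatal membranes (0.3–1.0 mg protein/mL) with 0.1 nmol/l [³H]spiperone in 50 mmol Tris/HCl, pH 7.7, plus 0.1% ascorbic acid. Incubated 15 min at 37 °C, stopped by rapid filtration and three ice-cold washes. Nonspecific binding was defined with 1 μmol/L (+)-butaclamol. Values are means ± SD of 2-4 independent determinations, with triplicates per concentration.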

Rattus norvegicus [21] = experiment: Compound was evaluated for D2 dopaminergic activity measured as total contralateral turns after 1 hr at a dose of 0.1 mg/kg peroral administration.; type: functional; details: route oral; in short: as §1
Rattus norvegicus [22] = experiment: Compound was evaluated for D2 dopaminergic activity measured as total contralateral turns after 2 hr at a dose of 3 mg/kg peroral administration.; type: functional; details: route oral; in short: as §1
Rattus norvegicus [23] = experiment: Compound was evaluated for D2 dopaminergic activity measured as total contralateral turns after 1 hr at a dose of 0.1 mg/kg administered subcutaneously.; type: functional; details: route subcutaneous; in short: as §1
Rattus norvegicus [24] = experiment: Compound was evaluated for D2 dopaminergic activity measured as total contralateral turns after 2 hr at a dose of 0.1 mg/kg peroral administration.; type: functional; details: route oral; in short: as §1
Rattus norvegicus [25] = experiment: Compound was evaluated for D2 dopaminergic activity measured as total contralateral turns after 2 hr at a dose of 1 mg/kg peroral administration.; type: functional; details: route oral; in short: as §1
Rattus norvegicus [26] = experiment: Compound was evaluated for D2 dopaminergic activity measured as total contralateral turns after 1 hr at a dose of 0.3 mg/kg peroral administration.; type: functional; details: route oral; in short: as §1
Rattus norvegicus [27] = experiment: Compound was evaluated for D2 dopaminergic activity measured as total contralateral turns after 1 hr at a dose of 1 mg/kg peroral administration.; type: functional; details: route oral; in short: as §1
Rattus norvegicus [28] = experiment: Compound was evaluated for D2 dopaminergic activity measured as total contralateral turns after 2 hr at a dose of 0.03 mg/kg administered subcutaneously.; type: functional; details: route subcutaneous; in short: as §1
Rattus norvegicus [29] = experiment: compound was evaluated for increase striatal acetyl choline (AcCh) concentration in intact rat administered subcutaneously.; type: functional; details: sc

SMILES | Ki (D(2) dopamine receptor [1]) [nM] | Turns/first hour (Rattus norvegicus [2]) | IC50 (D(2) dopamine receptor [3]) [nM] | further results
C1=C(c2ccccc2)CCN(CCc2c[nH]c3ccccc23)C1 | 81 | <50 | 100 | 
COc1ccc2[nH]cc(CCCCN3CC=C(c4ccccc4)CC3)c2c1 | 4.4 | 504 | 20 | 
Clc1ccc(C2=CCN(CCCCc3c[nH]c4ccccc34)CC2)cc1 | 46 | 100 | 100 | 
Oc1ccc2c(CCCCN3CC=C(c4ccccc4)CC3)c[nH]c2c1 | 2.5 | 786 | 8 | 
C1=CCN(CCCCc2c[nH]c3ccccc23)CC1 | > 1000 | <100 | > 1000 | 
C1=C(c2ccccc2)CCN(CCCCCCc2c[nH]c3ccccc23)C1 | 4.3 | <100 | 40 | 
COc1ccc2c(CCCCN3CC=C(c4ccccc4)CC3)c[nH]c2c1 | 1.8 | 792 | 9 | 
Cn1cc(CCCCN2CC=C(c3ccccc3)CC2)c2ccccc21 | 15 | 121 | 100 | 
Clc1ccccc1C1=CCN(CCCCc2c[nH]c3ccccc23)CC1 | 21 | <50 | 100 | 
C1=C(c2ccccc2)CCN(CCCc2c[nH]c3ccccc23)C1 | 12 | ~250 | 50 | 
Fc1ccccc1C1=CCN(CCCCc2c[nH]c3ccccc23)CC1 | 4 | 186 | 20 | 
Clc1ccc2[nH]cc(CCCCN3CC=C(c4ccccc4)CC3)c2c1 | 3.1 | <50 | 50 | 
Fc1ccc2[nH]cc(CCCCN3CC=C(c4ccccc4)CC3)c2c1 | 1.6 | 552 | 10 | 
Cc1[nH]c2ccccc2c1CCCCN1CC=C(c2ccccc2)CC1 | 5.4 | 318 | 50 | 
COc1ccc(C2=CCN(CCCCc3c[nH]c4ccccc34)CC2)cc1 | 41 | <50 | 700 | 
C1=C(c2ccccc2)CCN(CCCCCc2c[nH]c3ccccc23)C1 | 13 | <50 | 60 | 
C1=C(c2ccccc2)CCN(CCCCc2c[nH]c3ccccc23)C1 |  | 864 | 105 | Turns (Rattus norvegicus [4]): 936; Turns (Rattus norvegicus [5]): 68; Turns (Rattus norvegicus [6]): 412; Turns (Rattus norvegicus [7]): 99; ED50 (Rattus norvegicus [8]): > 3 mg/kg; Turns (Rattus norvegicus [9]): 236; Turns (Rattus norvegicus [10]): 422; Turns (Rattus norvegicus [11]): 44; Ki (D(2) dopamine receptor [12]): 6.39 nM; Turns (Rattus norvegicus [13]): 825; Turns (Rattus norvegicus [14]): 1731; Turns (Rattus norvegicus [15]): 201
c1ccc(C2CCN(CCCCc3c[nH]c4ccccc34)CC2)cc1 | > 100 | <50 | > 100 | 
Fc1ccc(C2=CCN(CCCCc3c[nH]c4ccccc34)CC2)cc1 | 15 | <100 | 90 | 
CN1CCc2cccc3c2[C@H]1Cc1ccc(O)c(O)c1-3 [APOMORPHINE] |  |  |  | ED50 (Rattus norvegicus [8]): 0.28 mg/kg; Turns (Rattus norvegicus [16]): 1268
Oc1ccc2[nH]cc(CCCCN3CC=C(c4ccccc4)CC3)c2c1 [ROXINDOLE] | 0.88 | 948 |  | Turns (Rattus norvegicus [17]): 534; Turns (Rattus norvegicus [18]): 2246; Turns (Rattus norvegicus [19]): 926; IC50 (D(2) dopamine receptor [20]): 5.95 nM; Turns (Rattus norvegicus [21]): 251; Turns (Rattus norvegicus [22]): 2010; Turns (Rattus norvegicus [23]): 1132; Turns (Rattus norvegicus [24]): 287; Turns (Rattus norvegicus [25]): 1694; Turns (Rattus norvegicus [26]): 397; Turns (Rattus norvegicus [27]): 830; Turns (Rattus norvegicus [28]): 718; Turns (Rattus norvegicus [16]): 399; ED50 (Rattus norvegicus [29]): > 30 mg/kg
